Published values collected from several papers.
Each line is one published result; the experiments were not run side by side. Converted amounts (≈) assume the structure as drawn.

SMILES | organism | test | test system | conditions | quantity | result
O=C1Cc2ccccc2C(=O)N1O | Hepatitis B virus | viral replication, inhibitor, qPCR | HepDES19 | 72 h | EC50 | 4.2 µM
CN[C@H](CC(C)C)C(=O)N[C@H]1C(=O)N[C@@H](CC(N)=O)C(=O)N[C@H]2C(=O)N[C@H]3C(=O)N[C@H](C(=O)N[C@H](C(=O)O)c4cc(O)cc(O)c4-c4cc3ccc4O)[C@H](O)c3ccc(c(Cl)c3)Oc3cc2cc(c3O[C@@H]2O[C@H](CO)[C@@H](O)[C@H](O)[C@H]2O[C@H]2C[C@](C)(N)[C@H](O)[C@H](C)O2)Oc2ccc(cc2Cl)[C@H]1O | Clostridioides difficile | microbial growth, broth dilution |  | 24 h | MIC | 1 µg/mL
CC(C)OC(=O)OCOP(=O)(CO[C@H](C)Cn1cnc2c(N)ncnc21)OCOC(=O)OC(C)C | Hepatitis B virus | viral replication, qPCR | HepG2.2.15 | 14 days | IC50 | 0.2 µM
C[C@@H]1C[C@@H]([C@H](O)CC2CC(=O)NC(=O)C2)C(=O)[C@@H](C)C1 | Saccharomyces cerevisiae | microbial growth |  |  | MIC | 3 µM
C=C1[C@H](CO)[C@@H](O)C[C@@H]1n1cnc2c(=O)[nH]c(N)nc21 | Hepatitis B virus | viral replication, qPCR | HepG2.2.15 | 14 days | IC50 | 0.003 µM
CC[C@H](C)C[C@H](C)CCCCCCCCC(=O)N[C@H]1C[C@@H](O)[C@@H](NCCN)NC(=O)[C@@H]2[C@@H](O)CCN2C(=O)[C@H]([C@H](O)CCN)NC(=O)[C@H]([C@H](O)[C@@H](O)c2ccc(O)cc2)NC(=O)[C@@H]2C[C@@H](O)CN2C(=O)[C@H]([C@@H](C)O)NC1=O | Saccharomyces cerevisiae | microbial growth, broth dilution | S288C |  | MIC | 0.25 µg/mL
[O-][N+]1=C(c2ccc(Cl)cc2)C2=NCCN2c2ccccc21 | Fusobacterium nucleatum | microbial growth |  |  | MIC50 | ≤ 0.06 µg/mL
C[C@H]1COCCN1c1nc(NCc2cccnc2C(F)(F)F)c2cccnc2n1 | Clostridioides difficile | microbial growth, broth dilution | 630 |  | MIC | 64 µg/mL
N#C[C@]1(CO)O[C@@H](n2cnc3c(=O)[nH]c(N)nc32)C[C@@H]1O | Hepatitis B virus | viral replication, qPCR | HepG2.2.15 | 14 days | IC50 | 0.0005 µM
O=C(NCc1ccc2c(c1)OCO2)c1ccc(Br)cc1F | Saccharomyces cerevisiae | microbial growth | BY4743 | 72 h | MIC | > 200 µM
Cc1ncc([N+](=O)[O-])n1CCO | Clostridioides difficile | microbial growth |  |  | MIC50 | 0.25 µg/mL (≈ 1.46 µM)
CC(C)OC(=O)[C@H](C)N[P@](=O)(CO[C@H](C)Cn1cnc2c(N)ncnc21)Oc1ccccc1 | Hepatitis B virus | viral replication, inhibitor | HepG2.2.15 | 1 µM, 6 days | inhibition | ~65%
CCN1CCN(C(=O)N[C@@H](C(=O)N[C@@H]2C(=O)N3C(C(=O)O)=C(CSc4nnnn4C)CS[C@H]23)c2ccc(O)cc2)C(=O)C1=O | Clostridioides difficile | microbial growth, broth dilution |  | 24 h | MIC | 100 µg/mL
O=[N+]([O-])c1ccc(C2=[N+]([O-])c3ccccc3N3CCN=C23)cc1 | Clostridioides difficile | microbial growth |  |  | MIC90 | ≤ 0.06 µg/mL
CC(C)(C)C(=O)OCOP(=O)(COCCn1cnc2c(N)ncnc21)OCOC(=O)C(C)(C)C | Hepatitis B virus | viral replication, qPCR | HepG2.2.15 | 14 days | IC50 | 0.88 µM
